Read-outs that look alike come from different tables or passages of the source.
Legend:
guinea pigs [1] = type: in vivo, guinea pig; settings: for Click threshold shift, difference as compared to the control group: single shot, vs water for injection ear
guinea pigs [2] = type: in vivo, guinea pig; settings: for Hearing threshold at 4 kHz / Hearing threshold at 8 kHz / Hearing threshold at 16 kHz / Hearing threshold at 32 kHz / Mean hearing threshold at 1 kHz / Mean hearing threshold at 2 kHz: day 28
outer hair cells = assay: Outer hair cell counts in organ of Corti whole-mounts; type: in vivo, guinea pig; settings: for Outer hair cell counts, 2nd turn / Outer hair cell counts, 3rd turn / Outer hair cell counts, apex / Outer hair cell counts, basal turn: after day 28
Outline: (§1)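 Guinea pigs were dosed intratympanically (bulla filled; water for injection in the opposite ear) or intraperitoneally daily for 3 days. After the day-28 audiometry they were perfused with 4% buffered PFA. Cochleae were decapsulated and stained 30 min at room temperature with phalloidin-TRITC (0.3 µg/ml) and Hoechst 33342 (0.05 mg/ml), then imaged by confocal microscopy. Hair cells were counted in 3 random 200 μm segments per turn, as viable/(viable+missing) percentage.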

inner hair cells = assay: Inner hair cell counts in organ of Corti whole-mounts; type: in vivo, guinea pig; settings: 1.5 mg/kg systemic; after day 28
Outline: as §1

[3] = Body weight after systemic application; type: in vivo, guinea pig
peritoneum = assay: Histologic analysis of the peritoneum after i.p. application; type: in vivo, guinea pig; settings: selected animals
[4] = cited from earlier work

With CNCC(Cl)c1ccc(OC(C)=O)cc1.Cl (centres unmarked) [CpdA, 2-(4-acetoxyphenyl)-2-chloro-N-methyl-ethylammonium chloride] the “Click threshold shift, difference as compared to the control group” value (guinea pigs [1]; 1 mM IT) was 28 dB, the “Difference in click threshold shift vs control, day 28” value (guinea pigs [1]; 1 mM IT) was 19 dB and the “Change in click hearing thresholds as compared to baseline” value (guinea pigs [1]; 1.5 mg/kg intraperitoneally on three consecutive days) was “did not result in clinically relevant or statistically significant changes”. For the same molecule, the “Change in click hearing thresholds as compared to baseline” value (guinea pigs [1]; 4.5 mg/kg intraperitoneally on three consecutive days) was “did not result in clinically relevant or statistically significant changes”, the “Click threshold shift, difference as compared to the control group” value (guinea pigs [1]; 10 mM IT) was 21 dB and the “Difference in click threshold shift vs control, day 28” value (guinea pigs [1]; 10 mM IT) was 12 dB. The “Hearing threshold at 4 kHz” value (guinea pigs [2]; 1 mM IT) was 57.5 dB SPL, the “Hearing threshold at 8 kHz” value (guinea pigs [2]; 1 mM IT) was 40.8 dB SPL and the “Hearing threshold at 16 kHz” value (guinea pigs [2]; 1 mM IT) was 32.5 dB SPL. For the same molecule, the “Hearing threshold at 32 kHz” value (guinea pigs [2]; 1 mM IT) was 50 dB SPL, the “Mean hearing threshold at 1 kHz” value (guinea pigs [2]; 1 mM IT) was 56.7 dB SPL and the “Mean hearing threshold at 2 kHz” value (guinea pigs [2]; 1 mM IT) was 55 dB. The “Frequency-specific ABR threshold shift vs baseline” value (guinea pigs [2]; 1.5 mg/kg intraperitoneally, day 21, p=0.048) was 5 dB, the “Hearing threshold at 4 kHz” value (guinea pigs [2]; 10 mM IT) was 49.2 dB SPL and the “Hearing threshold at 8 kHz” value (guinea pigs [2]; 10 mM IT) was 35 dB SPL. The “Hearing threshold at 16 kHz” value (guinea pigs [2]; 10 mM IT) was 35 dB SPL, the “Hearing threshold at 32 kHz” value (guinea pigs [2]; 10 mM IT) was 66.7 dB SPL and the “Mean hearing threshold at 1 kHz” value (guinea pigs [2]; 10 mM IT) was 44.2 dB SPL. For the same molecule, the “Mean hearing threshold at 2 kHz” value (guinea pigs [2]; 10 mM IT) was 40 dB, the “Outer hair cell counts, 2nd turn” value (outer hair cells; 1 mM IT) was 99.5 ± 1.3% and the “Outer hair cell counts, 3rd turn” value (outer hair cells; 1 mM IT) was 99.0 ± 3.5%. The “Outer hair cell counts, apex” value (outer hair cells; 1 mM IT) was 95.2 ± 7.5%, the “Outer hair cell counts, basal turn” value (outer hair cells; 1 mM IT) was 99.5 ± 1.4% and the “Outer hair cell counts, 2nd turn” value (outer hair cells; 1.5 mg/kg systemic) was 99.8 ± 1.3%. For the same molecule, the “Outer hair cell counts, 3rd turn” value (outer hair cells; 1.5 mg/kg systemic) was 97.7 ± 6.4%, the “Outer hair cell counts, apex” value (outer hair cells; 1.5 mg/kg systemic) was 93.8 ± 9.3% and the “Outer hair cell counts, basal turn” value (outer hair cells; 1.5 mg/kg systemic) was 99.6 ± 1.2%. The “Outer hair cell counts, 2nd turn” value (outer hair cells; 4.5 mg/kg systemic) was 99.7 ± 1.3%, the “Outer hair cell counts, 3rd turn” value (outer hair cells; 4.5 mg/kg systemic) was 98.5 ± 3.5% and the “Outer hair cell counts, apex” value (outer hair cells; 4.5 mg/kg systemic) was 98.5 ± 3.0%. For the same molecule, the “Outer hair cell counts, basal turn” value (outer hair cells; 4.5 mg/kg systemic) was 99.9 ± 0.6%, the “Outer hair cell counts, 2nd turn” value (outer hair cells; 10 mM IT) was 98.4 ± 2.4% and the “Outer hair cell counts, 3rd turn” value (outer hair cells; 10 mM IT) was 98.8 ± 3.3%. For the same molecule, the “Outer hair cell counts, apex” value (outer hair cells; 10 mM IT) was 97.7 ± 4.2%, the “Outer hair cell counts, basal turn” value (outer hair cells; 10 mM IT) was 99.6 ± 1.3% and the “Loss of outer or inner hair cells” value (outer hair cells; any of the treatment groups (IT and systemic)) was “did not result in a statistically significant loss”. The “Inner hair cell counts, 2nd turn” value (inner hair cells) was 99.6 ± 1.3%, the “Inner hair cell counts, 3rd turn” value (inner hair cells) was 99.7 ± 1.2% and the Body weight [3] was “weight loss was also observed”. The “Histologic analysis of the peritoneum” value (peritoneum) was “did not show any inflammatory or necrotic alterations” and the “Stability in buffered solutions” value [4] was “instability”.
